# Results from ChEMBL document CHEMBL1955770, “Inhibition of S/G2 phase CDK4 reduces mitotic fidelity” (J Biol Chem, 2006).
# What was measured:
# [1] = target: Serine/threonine-protein kinase 16 (Homo sapiens) (UniProt O75716); test: Inhibition of STK16 at 1 uM
# [2] = target: Receptor tyrosine-protein kinase erbB-4 (Homo sapiens) (UniProt Q15303); test: Inhibition of ERBB4 at 1 uM
# [3] = target: Fibroblast growth factor receptor 2 (Homo sapiens) (UniProt P21802); test: Inhibition of FGFR2 at 1 uM
# [4] = target: Mitogen-activated protein kinase 12 (Homo sapiens) (UniProt P53778); test: Inhibition of p38-gamma at 1 uM
# [5] = target: Casein kinase I isoform gamma-1 (Homo sapiens) (UniProt Q9HCP0); test: Inhibition of CSNK1G1 at 1 uM
# [6] = target: Phosphorylase b kinase gamma catalytic chain, liver/testis isoform (Homo sapiens) (UniProt P15735); test: Inhibition of PHKG2 at 1 uM
# [7] = target: Myosin light chain kinase 2, skeletal/cardiac muscle (Homo sapiens) (UniProt Q9H1R3); test: Inhibition of MYLK2 at 1 uM
# [8] = target: Serine/threonine-protein kinase Nek6 (Homo sapiens) (UniProt Q9HC98); test: Inhibition of NEK6 at 1 uM
# [9] = target: Phosphorylase b kinase gamma catalytic chain, skeletal muscle/heart isoform (Homo sapiens) (UniProt Q16816); test: Inhibition of PHKG1 at 1 uM
# [10] = target: Tyrosine-protein kinase ABL2 (Homo sapiens) (UniProt P42684); test: Inhibition of ABL2 at 1 uM
# In short: (§1)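 Competition binding screen across a kinase panel with compound at 1 μM. Read-out is % competition. Kinases not hit at this concentration were scored '<50'. No Kd was determined for hits.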
# [11] = target: Calcium/calmodulin-dependent protein kinase type 1 (Homo sapiens) (UniProt Q14012); test: Inhibition of CAMK1 at 1 uM; in short: as §1
# Chain of Calcium/calmodulin-dependent protein kinase type 1 (Homo sapiens) (Q14012 whole entry, looked up): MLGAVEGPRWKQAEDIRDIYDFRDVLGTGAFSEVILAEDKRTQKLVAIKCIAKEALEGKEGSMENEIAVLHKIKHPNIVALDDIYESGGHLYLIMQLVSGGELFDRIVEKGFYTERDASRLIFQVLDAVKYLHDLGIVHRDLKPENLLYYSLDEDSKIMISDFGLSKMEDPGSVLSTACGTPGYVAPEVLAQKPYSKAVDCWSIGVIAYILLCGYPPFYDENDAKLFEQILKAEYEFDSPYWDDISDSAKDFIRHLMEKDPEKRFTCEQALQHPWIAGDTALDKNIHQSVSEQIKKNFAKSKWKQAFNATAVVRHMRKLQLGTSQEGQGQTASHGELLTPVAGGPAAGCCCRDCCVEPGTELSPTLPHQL
# [12] = target: Serine/threonine-protein kinase B-raf (Homo sapiens) (UniProt P15056); test: Inhibition of BRAF at 1 uM; in short: as §1
# [13] = target: Serine/threonine-protein kinase PAK 1 (Homo sapiens) (UniProt Q13153); test: Inhibition of PAK1 at 1 uM
# Chain of Serine/threonine-protein kinase PAK 1 (Homo sapiens) (Q13153 whole entry): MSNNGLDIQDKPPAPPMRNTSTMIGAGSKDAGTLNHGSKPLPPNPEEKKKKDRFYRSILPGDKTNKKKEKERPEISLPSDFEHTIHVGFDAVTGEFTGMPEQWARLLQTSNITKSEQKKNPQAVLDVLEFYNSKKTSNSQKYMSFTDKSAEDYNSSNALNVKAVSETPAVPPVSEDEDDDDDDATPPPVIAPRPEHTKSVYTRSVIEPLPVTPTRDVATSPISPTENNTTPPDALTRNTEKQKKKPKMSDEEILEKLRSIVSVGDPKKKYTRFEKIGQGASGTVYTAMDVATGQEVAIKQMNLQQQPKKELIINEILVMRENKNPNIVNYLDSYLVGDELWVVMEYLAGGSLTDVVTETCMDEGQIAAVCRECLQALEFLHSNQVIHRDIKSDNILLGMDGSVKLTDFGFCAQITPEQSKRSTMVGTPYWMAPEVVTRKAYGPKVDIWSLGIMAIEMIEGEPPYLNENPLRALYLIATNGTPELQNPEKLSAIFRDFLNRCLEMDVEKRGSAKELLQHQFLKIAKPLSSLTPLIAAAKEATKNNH
# [14] = target: Tyrosine-protein kinase ITK/TSK (Homo sapiens) (UniProt Q08881); test: Inhibition of ITK at 1 uM
# [15] = target: Cyclin-dependent kinase 16 (Homo sapiens) (UniProt Q00536); test: Inhibition of PCTK1 at 1 uM
# [16] = target: Casein kinase I isoform epsilon (Homo sapiens) (UniProt P49674); test: Inhibition of CSNK1E at 1 uM
# [17] = target: Mitogen-activated protein kinase 8 (Homo sapiens) (UniProt P45983); test: Inhibition of JNK1 at 1 uM
# [18] = target: Casein kinase I isoform gamma-2 (Homo sapiens) (UniProt P78368); test: Inhibition of CSNK1G2 at 1 uM
# Chain of Casein kinase I isoform gamma-2 (Homo sapiens) (P78368 whole entry, looked up, canonical isoform): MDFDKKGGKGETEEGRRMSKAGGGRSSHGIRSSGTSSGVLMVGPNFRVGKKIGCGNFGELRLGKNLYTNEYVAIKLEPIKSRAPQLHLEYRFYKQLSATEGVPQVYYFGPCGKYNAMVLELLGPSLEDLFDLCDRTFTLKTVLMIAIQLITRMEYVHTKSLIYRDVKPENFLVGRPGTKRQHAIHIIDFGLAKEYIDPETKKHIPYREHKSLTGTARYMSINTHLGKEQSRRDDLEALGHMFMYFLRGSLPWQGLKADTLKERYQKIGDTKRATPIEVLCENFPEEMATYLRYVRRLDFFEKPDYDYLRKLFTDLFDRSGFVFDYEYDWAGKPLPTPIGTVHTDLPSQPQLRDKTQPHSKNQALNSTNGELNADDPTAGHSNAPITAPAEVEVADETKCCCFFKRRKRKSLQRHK
# [19] = target: Serine/threonine-protein kinase PAK 5 (Homo sapiens) (UniProt Q9P286); test: Inhibition of PAK7/PAK5 at 1 uM
# [20] = target: BMP-2-inducible protein kinase (Homo sapiens) (UniProt Q9NSY1); test: Inhibition of BIKE at 1 uM; in short: as §1
# Chain of BMP-2-inducible protein kinase (Homo sapiens) (Q9NSY1 whole entry, looked up): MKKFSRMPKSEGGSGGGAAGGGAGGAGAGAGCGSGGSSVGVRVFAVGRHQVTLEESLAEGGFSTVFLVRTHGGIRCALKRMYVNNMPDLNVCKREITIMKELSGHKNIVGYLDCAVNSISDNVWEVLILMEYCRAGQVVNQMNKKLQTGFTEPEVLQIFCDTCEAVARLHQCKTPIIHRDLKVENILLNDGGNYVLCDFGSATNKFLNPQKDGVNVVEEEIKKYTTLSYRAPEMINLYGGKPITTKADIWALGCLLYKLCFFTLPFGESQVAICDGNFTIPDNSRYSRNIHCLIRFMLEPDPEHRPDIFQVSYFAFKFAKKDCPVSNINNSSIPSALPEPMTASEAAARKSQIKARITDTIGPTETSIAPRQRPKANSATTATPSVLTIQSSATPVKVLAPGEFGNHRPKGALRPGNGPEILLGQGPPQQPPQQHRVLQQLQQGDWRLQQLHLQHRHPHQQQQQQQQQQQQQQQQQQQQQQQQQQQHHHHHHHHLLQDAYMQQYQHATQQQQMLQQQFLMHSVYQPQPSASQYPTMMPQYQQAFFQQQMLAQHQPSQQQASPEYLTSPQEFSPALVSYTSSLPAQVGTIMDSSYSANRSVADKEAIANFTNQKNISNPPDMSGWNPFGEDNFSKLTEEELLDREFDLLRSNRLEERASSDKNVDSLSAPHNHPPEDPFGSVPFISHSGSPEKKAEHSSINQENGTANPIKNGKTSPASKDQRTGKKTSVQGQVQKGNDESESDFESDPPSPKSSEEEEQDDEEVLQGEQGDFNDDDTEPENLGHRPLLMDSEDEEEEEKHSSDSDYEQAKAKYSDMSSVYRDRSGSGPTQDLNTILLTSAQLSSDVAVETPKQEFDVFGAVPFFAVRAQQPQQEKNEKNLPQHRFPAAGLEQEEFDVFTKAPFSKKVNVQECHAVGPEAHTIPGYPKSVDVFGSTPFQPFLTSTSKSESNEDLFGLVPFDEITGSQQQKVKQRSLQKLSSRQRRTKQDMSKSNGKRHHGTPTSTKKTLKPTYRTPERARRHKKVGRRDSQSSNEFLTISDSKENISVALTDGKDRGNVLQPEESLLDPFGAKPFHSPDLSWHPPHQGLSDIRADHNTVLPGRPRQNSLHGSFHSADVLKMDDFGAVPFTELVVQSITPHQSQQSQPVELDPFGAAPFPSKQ
# [21] = target: Ribosomal protein S6 kinase alpha-5 (Homo sapiens) (UniProt O75582); test: Inhibition of RPS6KA5 Kin.Dom.1 at 1 uM
# [22] = target: Serine/threonine-protein kinase 17B (Homo sapiens) (UniProt O94768); test: Inhibition of STK17B at 1 uM
# Chain of Serine/threonine-protein kinase 17B (Homo sapiens) (O94768 whole entry): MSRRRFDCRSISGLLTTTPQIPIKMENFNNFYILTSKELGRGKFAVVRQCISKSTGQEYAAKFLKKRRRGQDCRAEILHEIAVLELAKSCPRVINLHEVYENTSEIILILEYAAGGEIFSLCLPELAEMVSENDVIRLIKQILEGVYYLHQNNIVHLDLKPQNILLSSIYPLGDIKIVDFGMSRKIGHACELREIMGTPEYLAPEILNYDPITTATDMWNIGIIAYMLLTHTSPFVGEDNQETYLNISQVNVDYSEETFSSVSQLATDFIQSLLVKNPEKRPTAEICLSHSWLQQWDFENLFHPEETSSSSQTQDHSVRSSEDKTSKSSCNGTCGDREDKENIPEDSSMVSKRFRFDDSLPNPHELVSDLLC
# [23] = target: Serine/threonine-protein kinase PAK 4 (Homo sapiens) (UniProt O96013); test: Inhibition of PAK4 at 1 uM
# [24] = target: Calcium/calmodulin-dependent protein kinase type II subunit alpha (Homo sapiens) (UniProt Q9UQM7); test: Inhibition of CAMK2A at 1 uM; in short: as §1
# [25] = target: Tyrosine-protein kinase Lyn (Homo sapiens) (UniProt P07948); test: Inhibition of LYN at 1 uM
# [26] = target: Tyrosine-protein kinase BTK (Homo sapiens) (UniProt Q06187); test: Inhibition of BTK at 1 uM; in short: as §1
# [27] = target: Ephrin type-A receptor 8 (Homo sapiens) (UniProt P29322); test: Inhibition of EPHA8 at 1 uM
# [28] = target: Calcium/calmodulin-dependent protein kinase type II subunit beta (Homo sapiens) (UniProt Q13554); test: Inhibition of CAMK2B at 1 uM; in short: as §1
# [29] = target: Angiopoietin-1 receptor (Homo sapiens) (UniProt Q02763); test: Inhibition of TIE2 at 1 uM
# [30] = target: Ephrin type-A receptor 4 (Homo sapiens) (UniProt P54764); test: Inhibition of EPHA4 at 1 uM
# Chain of Ephrin type-A receptor 4 (Homo sapiens) (P54764 whole entry): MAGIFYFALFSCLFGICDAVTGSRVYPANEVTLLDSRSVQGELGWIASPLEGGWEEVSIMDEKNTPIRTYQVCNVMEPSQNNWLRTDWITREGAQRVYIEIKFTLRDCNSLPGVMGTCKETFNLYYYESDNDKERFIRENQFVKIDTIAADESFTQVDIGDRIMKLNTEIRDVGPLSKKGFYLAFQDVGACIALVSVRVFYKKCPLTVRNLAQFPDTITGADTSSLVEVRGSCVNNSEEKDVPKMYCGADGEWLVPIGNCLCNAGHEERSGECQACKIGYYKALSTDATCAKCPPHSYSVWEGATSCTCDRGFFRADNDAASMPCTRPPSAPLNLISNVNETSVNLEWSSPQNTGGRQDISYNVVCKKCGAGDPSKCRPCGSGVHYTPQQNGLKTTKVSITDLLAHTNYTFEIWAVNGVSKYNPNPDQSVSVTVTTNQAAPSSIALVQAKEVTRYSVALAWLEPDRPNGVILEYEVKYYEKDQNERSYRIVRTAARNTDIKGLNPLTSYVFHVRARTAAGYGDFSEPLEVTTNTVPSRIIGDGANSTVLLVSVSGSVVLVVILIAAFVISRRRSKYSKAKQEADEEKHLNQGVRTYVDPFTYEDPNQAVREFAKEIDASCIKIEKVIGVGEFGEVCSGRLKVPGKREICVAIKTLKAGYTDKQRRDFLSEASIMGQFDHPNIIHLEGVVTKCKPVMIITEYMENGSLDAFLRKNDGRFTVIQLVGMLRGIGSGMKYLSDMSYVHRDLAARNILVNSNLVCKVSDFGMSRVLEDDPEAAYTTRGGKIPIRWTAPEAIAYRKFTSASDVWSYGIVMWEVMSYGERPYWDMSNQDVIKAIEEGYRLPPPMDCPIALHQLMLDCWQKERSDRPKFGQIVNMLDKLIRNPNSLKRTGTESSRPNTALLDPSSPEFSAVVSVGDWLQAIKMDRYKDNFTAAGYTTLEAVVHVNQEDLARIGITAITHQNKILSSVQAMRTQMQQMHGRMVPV
# [31] = target: High affinity nerve growth factor receptor (Homo sapiens) (UniProt P04629); test: Inhibition of TRKA at 1 uM
# [32] = target: TRAF2 and NCK-interacting protein kinase (Homo sapiens) (UniProt Q9UKE5); test: Inhibition of TNIK at 1 uM
# [33] = target: Leukocyte tyrosine kinase receptor (Homo sapiens) (UniProt P29376); test: Inhibition of LTK at 1 uM
# Chain of Leukocyte tyrosine kinase receptor (Homo sapiens) (P29376 whole entry): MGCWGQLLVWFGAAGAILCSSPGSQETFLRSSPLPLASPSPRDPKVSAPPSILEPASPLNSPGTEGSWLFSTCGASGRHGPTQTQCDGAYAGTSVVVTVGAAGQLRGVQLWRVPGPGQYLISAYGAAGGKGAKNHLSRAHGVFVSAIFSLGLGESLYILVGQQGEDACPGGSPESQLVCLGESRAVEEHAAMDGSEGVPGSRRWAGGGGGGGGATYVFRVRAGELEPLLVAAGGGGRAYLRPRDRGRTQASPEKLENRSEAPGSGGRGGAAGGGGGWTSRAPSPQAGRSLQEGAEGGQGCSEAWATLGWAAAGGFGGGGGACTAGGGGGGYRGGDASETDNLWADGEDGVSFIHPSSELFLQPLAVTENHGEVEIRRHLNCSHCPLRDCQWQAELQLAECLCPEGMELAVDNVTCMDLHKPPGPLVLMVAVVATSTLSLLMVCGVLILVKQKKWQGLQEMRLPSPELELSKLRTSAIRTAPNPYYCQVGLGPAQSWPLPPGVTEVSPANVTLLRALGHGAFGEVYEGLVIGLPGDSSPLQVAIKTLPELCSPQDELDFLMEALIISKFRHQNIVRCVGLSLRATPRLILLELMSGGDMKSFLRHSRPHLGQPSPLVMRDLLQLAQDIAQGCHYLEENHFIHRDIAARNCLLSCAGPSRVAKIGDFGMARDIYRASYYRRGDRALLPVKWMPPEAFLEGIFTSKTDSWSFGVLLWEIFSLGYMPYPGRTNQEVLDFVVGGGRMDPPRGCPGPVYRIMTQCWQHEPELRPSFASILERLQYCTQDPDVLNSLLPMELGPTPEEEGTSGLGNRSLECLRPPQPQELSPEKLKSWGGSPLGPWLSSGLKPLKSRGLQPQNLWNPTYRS
# Chain of Serine/threonine-protein kinase 16 (Homo sapiens) (O75716 whole entry): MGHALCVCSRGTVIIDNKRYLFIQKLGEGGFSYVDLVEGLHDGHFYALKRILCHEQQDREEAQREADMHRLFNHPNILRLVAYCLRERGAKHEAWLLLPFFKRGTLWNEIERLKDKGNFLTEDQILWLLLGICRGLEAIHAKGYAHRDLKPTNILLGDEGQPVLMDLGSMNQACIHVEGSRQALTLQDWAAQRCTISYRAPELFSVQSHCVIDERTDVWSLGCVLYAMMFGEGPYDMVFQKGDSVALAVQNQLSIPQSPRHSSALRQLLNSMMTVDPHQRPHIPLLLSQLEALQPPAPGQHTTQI
structure (smiles),measurement,setting,value
CN1CCN(c2ccc(Nc3nc(N)c(C(=O)c4ccc5c(c4)OCCO5)s3)cc2)CC1,inhibition,[1],87%
same,inhibition,[2],< 50%
same,inhibition,[3],< 50%
same,inhibition,[4],< 50%
same,inhibition,[5],98%
same,inhibition,[6],< 50%
same,inhibition,[7],< 50%
same,inhibition,[8],< 50%
same,inhibition,[9],< 50%
same,inhibition,[10],< 50%
same,inhibition,[11],< 50%
same,inhibition,[12],< 50%
same,inhibition,[13],< 50%
same,inhibition,[14],< 50%
same,inhibition,[15],99%
same,inhibition,[16],< 50%
same,inhibition,[17],< 50%
same,inhibition,[18],99%
same,inhibition,[19],< 50%
same,inhibition,[20],< 50%
same,inhibition,[21],< 50%
same,inhibition,[22],< 50%
same,inhibition,[23],< 50%
same,inhibition,[24],< 50%
same,inhibition,[25],< 50%
same,inhibition,[26],< 50%
same,inhibition,[27],< 50%
same,inhibition,[28],< 50%
same,inhibition,[29],< 50%
same,inhibition,[30],< 50%
same,inhibition,[31],< 50%
same,inhibition,[32],< 50%
same,inhibition,[33],< 50%
